Results on seven compounds are retold here after ChEMBL document CHEMBL1142300, “4-Aminopyrimidine tetrahydronaphthols: a series of novel vanilloid receptor-1 antagonists with improved solubility properties” (Bioorg Med Chem Lett, 2008).

SMILES strings stand for the structures. ≈ marks a conversion by molar mass, not a printed value.

Data set [1] deals with Transient receptor potential cation channel subfamily V member 1 (Homo sapiens, UniProt Q8NER1). As to the kind of experiment: Antagonist activity at human TRPV1 expressed in CHO cells assessed as inhibition of capsaicin-induced calcium mobilization. Type of data set: functional, cell-based. A digest of the protocol:
(§1)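 Inhibition of capsaicin-evoked 45Ca2+ uptake into CHO cells stably expressing human or rat TRPV1; IC50 taken as mean of at least three measurements ± SEM. Compounds were also run separately for agonist activity.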

The nature of data set [2]: Solubility in simulated intestinal fluid at pH 6.8. Type of data set: physicochemical. A digest of the protocol:
(§2)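 Thermodynamic solubility determined on a high-throughput automated platform in three aqueous media: 0.01 N HCl, phosphate-buffered saline pH 7.4, and simulated intestinal fluid pH 6.8.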

The target in data set [3] is Transient receptor potential cation channel subfamily V member 1 (Rattus norvegicus, UniProt O35433). As to the kind of experiment: Antagonist activity at rat TRPV1 expressed in CHO cells assessed as inhibition of capsaicin-induced calcium mobilization. Type of data set: functional, cell-based. Put shortly:
as §1
On the technique in general: Calcium flux is commonly read through the fluorescence of an indicator in the cells.

In the next data set the test system is Rattus norvegicus. As to the kind of experiment: (§3) Half life in iv dosed rat. Type of data set: ADME, organism-based. Conditions: in vivo.
A short description of data set [4]: Solubility in aqueous 0.01 N HCL. In kind it is physicochemical. A digest of the protocol: as §2
Data set [5] can be described thus: Solubility in phosphate buffered saline at pH 7.4. Type of data set: physicochemical. Put shortly: as §2
Data set [6] in a line: as §3. In kind it is ADME, organism-based. Conditions: in vivo.
Data set [7] can be described thus: Clearance in iv dosed rat. Type of data set: ADME, organism-based. The conditions noted are these: in vivo.
Data set [8] in a line: Bioavailability in rat at 5 mg/kg, po. In kind it is ADME, organism-based. Conditions: in vivo.
Data set [9] is described as follows: AUC in rat at 5 mg/kg, po. The conditions noted are these: plasma. On the set-up: dose 5 mg/kg, route oral. Type of data set: ADME, organism-based.
Data set [10] in a line: AUC in rat at 3 mg/kg, po. The conditions noted are these: plasma. In kind it is ADME, organism-based. On the set-up: dose 3 mg/kg, route oral.
The mark [11] stands for this setting: simulated intestinal fluid, read-out: Solubility.
The mark [12] stands for this setting: aqueous 0.01 N HCl, read-out: Solubility.

Transient receptor potential cation channel subfamily V member 1 (Rattus norvegicus, UniProt O35433), sequence (O35433 whole entry): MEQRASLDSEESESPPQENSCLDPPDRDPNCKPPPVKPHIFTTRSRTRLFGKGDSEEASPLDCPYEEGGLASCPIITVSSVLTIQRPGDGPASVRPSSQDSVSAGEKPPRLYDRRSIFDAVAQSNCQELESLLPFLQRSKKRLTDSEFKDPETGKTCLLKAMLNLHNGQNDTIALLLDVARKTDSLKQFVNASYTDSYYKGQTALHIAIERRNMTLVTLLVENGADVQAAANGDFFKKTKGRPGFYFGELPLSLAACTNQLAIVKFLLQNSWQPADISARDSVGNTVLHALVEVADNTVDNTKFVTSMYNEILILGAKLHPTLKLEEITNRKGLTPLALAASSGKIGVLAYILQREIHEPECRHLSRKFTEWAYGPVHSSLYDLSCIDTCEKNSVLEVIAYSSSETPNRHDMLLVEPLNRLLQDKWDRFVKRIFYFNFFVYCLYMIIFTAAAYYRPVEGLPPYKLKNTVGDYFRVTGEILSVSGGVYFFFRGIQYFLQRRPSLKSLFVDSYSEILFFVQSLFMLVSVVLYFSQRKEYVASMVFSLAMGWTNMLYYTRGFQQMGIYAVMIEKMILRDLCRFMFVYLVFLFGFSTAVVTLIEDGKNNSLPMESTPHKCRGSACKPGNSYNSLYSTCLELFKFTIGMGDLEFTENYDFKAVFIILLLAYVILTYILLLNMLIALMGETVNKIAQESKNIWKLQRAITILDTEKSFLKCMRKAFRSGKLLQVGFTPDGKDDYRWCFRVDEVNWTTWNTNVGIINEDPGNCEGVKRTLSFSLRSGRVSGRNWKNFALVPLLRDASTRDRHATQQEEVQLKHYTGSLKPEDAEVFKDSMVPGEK
Transient receptor potential cation channel subfamily V member 1 (Homo sapiens, UniProt Q8NER1), sequence (Q8NER1 whole entry): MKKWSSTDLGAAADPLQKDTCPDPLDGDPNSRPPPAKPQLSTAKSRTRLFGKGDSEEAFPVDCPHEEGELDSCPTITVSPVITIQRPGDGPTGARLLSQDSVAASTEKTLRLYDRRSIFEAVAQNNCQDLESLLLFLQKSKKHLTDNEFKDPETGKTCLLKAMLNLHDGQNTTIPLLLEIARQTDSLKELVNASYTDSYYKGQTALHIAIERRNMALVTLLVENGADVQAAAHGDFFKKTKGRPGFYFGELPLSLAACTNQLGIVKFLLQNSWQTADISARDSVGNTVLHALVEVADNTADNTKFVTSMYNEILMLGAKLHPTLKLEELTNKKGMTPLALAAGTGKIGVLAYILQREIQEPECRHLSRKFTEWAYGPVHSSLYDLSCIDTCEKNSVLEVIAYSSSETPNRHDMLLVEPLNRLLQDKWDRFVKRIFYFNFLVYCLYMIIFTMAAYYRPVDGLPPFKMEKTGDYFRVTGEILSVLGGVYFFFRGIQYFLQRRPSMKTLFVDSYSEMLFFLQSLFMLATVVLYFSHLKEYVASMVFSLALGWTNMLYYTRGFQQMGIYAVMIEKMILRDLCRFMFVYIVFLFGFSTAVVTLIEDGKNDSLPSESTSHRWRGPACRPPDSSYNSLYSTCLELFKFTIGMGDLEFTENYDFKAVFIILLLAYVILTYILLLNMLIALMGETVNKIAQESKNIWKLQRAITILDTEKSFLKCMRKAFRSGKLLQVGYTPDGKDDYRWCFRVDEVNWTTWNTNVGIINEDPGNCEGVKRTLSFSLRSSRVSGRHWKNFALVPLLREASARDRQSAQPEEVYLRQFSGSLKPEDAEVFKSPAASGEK

A word on the IC50: it is the concentration at which inhibition is half-maximal. By Solubility is commonly meant how much of the substance goes into solution per volume. Consider `OC1CCc2cccc(Nc3cc(-c4ccc(C(F)(F)F)cc4)ncn3)c2C1` (single isomer, unassigned; (+)), for which the values for the concentration for half-maximal inhibition (IC50) in [1] and in [3] were 0.58 nM and 5.7 nM, respectively. Further, the Solubility in data set [2] (simulated gi fluid) is 60 µg/mL (≈ 156 µM); in [4] (buffer) it was 180 µg/mL (≈ 467 µM); in data set [5] (buffer), 5.6 µg/mL (≈ 14.5 µM). The compound also returned a t1/2 with Rattus norvegicus of 1.2 h.

As usually defined, the half-life is the time needed for the level to fall by half in the phase considered. For orientation: clearance means the rate of elimination divided by the concentration. `OC1CCc2cccc(Nc3cc(-c4ccc(C(F)(F)F)cc4)ncn3)c2C1` (single isomer, unassigned; (-)): the figures for the IC50 in data set [1] and in [3] were 0.62 nM and 5.5 nM, respectively. In addition, the Solubility in data set [2] (setting [11]) is 85 µg/mL (≈ 221 µM); in [4] (setting [12]), 160 µg/mL (≈ 415 µM); in [5] (buffer), 9.1 µg/mL (≈ 23.6 µM). Further, the half-life in [6] is 0.9 h. The clearance in [7] was 96.7 mL/min/kg.

Usually bioavailability stands for dose-corrected exposure relative to a reference, in per cent. As a reminder, the AUC is concentration integrated over time. Read a high AUC as more exposure. On to `OC1CCc2c(Br)ccc(Nc3cc(-c4ccc(C(F)(F)F)cc4)ncn3)c2C1` (centres undefined), for which the IC50 in [1] stood at 2.1 nM; in data set [3], 9.6 nM. Further, the Solubility in [2] (setting [11]) is 73 µg/mL (≈ 157 µM); in data set [4] (setting [12]), 7.2 µg/mL (≈ 15.5 µM); in data set [5] (phosphate buffered saline, read-out: Solubility), 7.7 µg/mL (≈ 16.6 µM). Also, the half-life in data set [6] was 5.5 h. The compound also displayed a bioavailability in data set [8] of 60%. Moreover, the clearance in [7] was 6.5 mL/min/kg. Moreover, the area under the curve (AUC) in data set [9] was 7600 ng·h/mL.

Consider `CC(=O)Nc1nc2c(Oc3cc(-c4ccc(C(F)(F)F)cc4)ncn3)cccc2s1` [AMG-517], for which the Solubility was 0.66 µg/mL (≈ 1.53 µM) in data set [2] (simulated gi fluid), less than 0.1 µg/mL in [4] (buffer) and less than 0.1 µg/mL in data set [5] (buffer). The compound further showed an area under the curve (AUC) in data set [10] of 5300 ng·h/mL.

The compound `OC1CCc2c(Cl)ccc(Nc3cc(-c4ccc(C(F)(F)F)cc4)ncn3)c2C1` (centres undefined) registered a bioavailability in data set [8] of 34%. Further, the exposure (AUC) in data set [9] was 3400 ng·h/mL.

`CSc1cccc(NC(=O)Nc2cccc3ccc(O)cc23)c1`: the half-inhibitory concentration (IC50) in data set [1] worked out at 13 nM; in data set [3] it was 35 nM.

On to `OC1CCc2cccc(Nc3cc(-c4ccc(C(F)(F)F)cc4)ncn3)c2C1` (stereo in doubt; 4), for which the IC50 in data set [1] amounted to 0.65 nM; in data set [3], 3.1 nM. The Solubility amounted to 190 µg/mL (≈ 493 µM) in data set [4] (buffer) and 23 µg/mL (≈ 59.7 µM) in data set [5] (buffer).
